Only some compounds are listed: those with a hit (about 2.4% of all), similar ones and a draw of the others.
Jurkat NFkB inh: lowers PMA/ionomycin-induced NF-kB signal in Jurkat cells | PMA/ionomycin-induced NF-kB luciferase reporter, luminescence | inhibition, % at 4 µM | hit rate 0.53% among 330,000 | AID 435003; in the data active = inhibition above about 50%
697 NFkB inh: inhibitors of the PMA/ionomycin-induced NF-kB reporter in 697 B cells | inhibition, % at 4 µM | 697 B-cell NF-kB luciferase reporter, 16 h | hit rate 0.33% among 330,000; in the data active = inhibition above about 35%
aDG glyco act: increases alpha dystroglycan glycosylation. Pro5-aDG cells, alpha-DG glycosylation AlphaScreen (IIH6); 0% Pro5, 100% B10-LARGE cell signal. activation, % at 10 µM. hit rate 0.22% among 360,000. AID 624168;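 active = activation of at least 8% versus controls, or a plate z-score of at least 8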;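 note: Pro5 are CHO cells carrying HIG-tagged alpha-DG that lacks glycosylation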
NR2E3 ag-1: NR2E3 (human) agonism | Q9Y5X4 | GST-NR2E3/biotin-RetCOR TR-FRET, 1536-well | inhibition of corepressor binding, % at 4.78 µM | hit rate 0.12% among 320,000 | AID 2300;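 active = percent inhibition above the cutoff of mean plus 3 SD of all tested compounds, set per screening campaign, cut at about 20% in these data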;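 note: 0% = DMSO wells and 100% = biotin wells as full block of FRET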
Target sequence (Q9Y5X4 whole entry, looked up): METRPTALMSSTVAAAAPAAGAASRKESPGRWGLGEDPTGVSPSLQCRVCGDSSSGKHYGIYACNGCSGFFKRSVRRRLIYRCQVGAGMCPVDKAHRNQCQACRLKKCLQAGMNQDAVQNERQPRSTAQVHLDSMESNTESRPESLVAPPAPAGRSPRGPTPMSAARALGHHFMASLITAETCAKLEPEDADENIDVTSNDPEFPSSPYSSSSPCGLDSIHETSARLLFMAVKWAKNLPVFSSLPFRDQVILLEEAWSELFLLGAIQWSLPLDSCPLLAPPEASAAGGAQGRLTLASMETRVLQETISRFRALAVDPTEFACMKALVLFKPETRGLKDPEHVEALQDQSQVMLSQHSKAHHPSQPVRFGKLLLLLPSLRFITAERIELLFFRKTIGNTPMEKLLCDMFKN
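Test system: GST-NR2E3 and biotin-RetCOR proteins | Quantity: 1.35 nM GST-tagged NR2E3 final | Medium: Tris pH 7.5 | Also added: 7 nM biotin-RetCOR | Dosing: Compound at 4.8 µM, single dose | Timing: 5 h at 4 °C | Detection: Time-resolved FRET | Read-out basis: Percent inhibition | Benchmarks: Biotin wells as high control, 0.6% DMSO wells as low control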
MPTP inh: permeability transition pore inhibition. inhibition, % at 10 µM. isolated mouse mitochondria, Ca2+ swelling absorbance, 30 min. hit rate 1.4% among 360,000;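 active = inhibition of 50% or more, scaled per plate between neutral and stimulator controls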;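 note: 0% = DMSO wells given calcium and 100% = 1 mM EGTA wells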
NR2E3 ag-2: activates human NR2E3 receptor; inhibition of corepressor binding, % at 3.98 µM; CHO-S Gal4-NCOR/VP16-NR2E3 two-hybrid, luciferase; hit rate 0.35% among 360,000; Q9Y5X4;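 active = inhibition above the mean of all tested compounds plus 3 SD, cut at about 70% in these data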;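 note: 0% = DMSO with NR2E3 transfected cells and 100% = cells lacking NR2E3 construct; higher means lower luciferase signal from less NR2E3 corepressor binding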
697 NFkB conf: inhibitors of the PMA/ionomycin-induced NF-kB reporter in 697 B cells, retest | hit rate 35% among 2,000 | 697 B-cell NF-kB luciferase, 16 h | shares compounds with 697 NFkB inh | inhibition, % at 4 µM; in the data active = inhibition mostly above about 28%, no sharp cut-off; inactive = mostly below about 22%
Active calls of the source: *; i = inactive; / = no result shown.

SMILES	Jurkat NFkB inh	697 NFkB inh	aDG glyco act	NR2E3 ag-1	MPTP inh	NR2E3 ag-2	697 NFkB conf
Nc1ccccc1SCC(=O)Nc1nc(-c2ccccc2)cs1	23	47*	0	-2	0	8	40*
CCn1c(=O)cc(SCC(=O)N2CCN(C3CCCCC3)CC2)c2ccccc21	14	48*	0	-1	-2	18	19
COc1ccccc1Cn1c(=O)c2ccccc2n2c(Sc3ncnc4sccc34)nnc12	14	35*	4	-1	0	-27	18
Cc1ccc(NC(=O)Cn2c(O)c(N=NC(N)=S)c3ccccc32)cc1	-8	40*	0	3	0	0	-1
COc1ccc(NC(=O)[C@@H]2CC=C[C@@H]3CCN(C4CCCCC4)C(=O)[C@@H]32)cc1	5	36*	0	1	1	-15	18
COC(=O)c1cccc(C(=O)N2CCCC(C(=O)c3cc(F)ccc3F)C2)c1 (stereo not given)	-2	39*	0	-2	1	-23	-3
O=C(O)CCn1cc(C(=O)O)c(-c2ccccc2)n1	1	-2	0	2	0	7	/
CC1(C)Cc2cccc(C(=O)NC3CCN(Cc4ccccc4)CC3)c2O1	16	3	0	4	1	11	/
COc1ccc(N(CC(=O)NCC2CCCO2)S(=O)(=O)c2ccccc2)cc1OC (stereo not given)	8	3	0	3	1	-14	/
CCc1ccc2nc(Nc3nc(COC)cc(=O)[nH]3)nc(C)c2c1	9	42*	2	0	-1	0	38*
COc1ccc(N2CCN(CCCn3c(=S)[nH]c4ccccc4c3=O)CC2)cc1	-34	-309	0	2	2	19	-18
CC(=O)/C(C#N)=C1\NC(=O)C(Cc2ccc(C)c(C)c2)S1 (stereo not given)	2	i	0	0	17	-12	i
O=c1cc(-c2ccc(O)c(O)c2)oc2ccc3ccccc3c12	-67	i	0	/	5	-2	-366
Cc1ccc(C(=O)c2coc3ccc(O)cc23)cc1	-133	-254	0	/	1	-122	-323
Cc1cc(OCC(=O)NC2CC2)c2c(C)c(C)c(=O)oc2c1	7	36*	0	3	-2	-24	29*
O=S(=O)(CC12C3C4C5C1C2C(Br)(C43)C51OCCO1)c1ccccc1 (stereo not given)	11	4	0	-1	-1	-12	/
Cc1ccc(S(=O)(=O)Nc2ccc(F)c(F)c2O)cc1	/	/	0	/	3	/	/
CC(=NNC(=S)N1CC2CCC(CC2)C1)c1cccc(C)n1	/	/	0	/	-1	12	/
CCOc1cc2nc(-c3ccc(OC)c(OC)c3)nc(N3CCOCC3)c2cc1OC	-40	45*	/	3	/	/	38*
Cc1ccccc1N1CCN(C(=O)NCc2cccc(Cl)c2)CC1	14	-5	0	-1	1	10	/
Cn1ncc(N2CCN(C(=O)c3ccc(Cl)cc3)CC2)c(Cl)c1=O	2	3	0	0	-1	1	/
COC(=O)c1cc(OC)c(OC)cc1NC(=S)Nc1cc(Cl)ccc1OC	13	5	0	3	24	-5	/
O=C(CCl)Nc1ccccc1Sc1ccccc1	17	41*	0	0	-1	-5	34*
CC(C)c1ccc(NC2CCCN(C(=O)c3ccccc3-c3ncc[nH]3)C2)cc1 (stereo not given)	9	-17	0	2	2	2	/
NC(=O)CC(NC(=O)Cc1ccc(Br)cc1)c1ccc(NC2CCCCCC2)c([N+](=O)[O-])c1 (stereo not given)	18	8	0	1	-2	-41	/
SMILES	Jurkat NFkB inh	697 NFkB inh	aDG glyco act	NR2E3 ag-1	MPTP inh	NR2E3 ag-2	697 NFkB conf
O=C(CN1CCOCC1)Nc1nc(-c2ccc3c(c2)CCN3S(=O)(=O)c2ccccc2)cs1	3	-54	2	2	-2	30	/
O=C(COC(=O)c1ccc2ccccc2n1)Nc1ccccc1F	15	10	0	/	0	-33	/
COc1ccc(-c2ccc(OC)c([C@H]3[C@H]4C=CC[C@@H](C)[C@@H]4C(=O)N3Cc3ccccc3)c2)cc1	13	54*	1	0	-1	0	39*
Cc1oc(-c2cc(F)ccc2F)nc1CN1CCN(c2ncnc3ccccc23)CC1	14	-39	4	6	1	20	/
Cn1nnnc1Sc1ncnc2scc(Br)c12	-1	37*	0	/	0	-16	60*
Cc1nn(C)c(C)c1/C=C(/C(=O)C(C)(C)C)n1cncn1	27	-13	0	0	3	9	/
Cn1c(=O)cc(OCCCC(=O)NCc2ccccn2)c2ccccc21	4	36*	0	0	0	-7	31*
O=C(N/N=C/c1ccc(Cl)cc1Cl)c1ccc(-n2cnnn2)cc1	5	39*	0	4	2	7	35*
COc1ccc(C(=O)Nc2ccc3ccccc3n2)c(OC)c1OC	-134	-435	0	7	0	-54	-442
Cc1ccccc1Cn1c(=N)n(CC(O)c2ccco2)c2ccccc21 (stereo not given)	24	-18	0	0	-2	-27	/
CC(=O)Nc1ccc(/C=C(\C#N)C(=O)NC2CCCCC2)cc1	3	46*	0	0	0	38	-8
CC(=O)/C(C#N)=C1\NC(=O)C(Cc2cc(Cl)ccc2Cl)S1 (stereo not given)	-7	i	0	2	40	-19	i
COc1ccc(Cl)cc1-c1cc(C(=O)NCc2ccccc2)[nH]n1	/	/	0	/	1	-1	/
COc1cccc(/C=N\NC(=O)c2sc(N)nc2C)c1OC	2	39*	0	1	-2	-22	8
CCOC(=O)CC[C@H](NC(=O)Cn1cnc2c(OCc3ccccc3)ncnc21)C(=O)OCC	-4	1	0	/	-1	11	/
COC(=O)c1c(-c2ccc(N(C)C)cc2)sc2ccc(OC)cc12	-6	53*	2	/	3	28	62*
Cc1ccc2nc(-c3cccc(N)c3)oc2c1	-124	-101	0	3	0	-80	/
COc1cccc(-c2nc(-c3ccccc3)no2)c1	-142	-279	0	-4	3	-161	-270
CNC(=O)COC(=O)c1cccnc1SC	5	35*	0	1	-2	-8	12

Compound activity from PubChem BioAssay.
